Calls of active or inactive are those of the source. No cut-off for these calls is given here.
Experiments:
MEF [1] = experiment: Induction of apoptosis in wild type mouse MEF cells assessed as PARP cleavage at 0.5 uM measured after 6 hrs by western blot assay; format: functional, cell-based
Method in brief: (§1)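 Wild-type, Nur77−/− or Bcl-2−/− mouse embryonic fibroblasts grown in DMEM with 10% FBS and treated with 0.5 µM for 6 h. PARP cleavage detected by western blot, primary antibodies at 1:1000, ECL.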

HCT-116 [2] = experiment: Induction of apoptosis in human HCT-116 cells assessed as PARP cleavage at 0.5 uM measured after 6 hrs by western blot assay; format: functional, cell-based
Method in brief: (§2)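 Cells exposed to 0.5 µM for 6 h. Lysates resolved by SDS-PAGE and blotted to PVDF, blocked in 5% milk/TBST, probed with primary antibodies at 1:1000, ECL detection. Apoptosis scored as the densitometric ratio of cleaved PARP band to intact PARP band; mean ± SD, n = 3.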

[3] = Selectivity index, ratio of IC50 for human NCM460 cells to IC50 for human SW-620 cells
[4] = Oral bioavailability in male/female Sprague-Dawley rat at 5 mg/kg measured for 36 hrs by LC-MS/MS analysis; format: ADME, organism-based; details: both, in vivo
Method in brief: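 Sprague-Dawley rats (200–220 g), four per route group (2 male, 2 female), given 0.5 mg/kg IV or 5 mg/kg orally in DMSO/T-80/H2O (1:5:94). Heparinized blood was sampled at 5 min–36 h after IV and at 0.5, 1, 3, 4, 6, 8, 10, 12, 24 and 36 h after oral dosing. Plasma was methanol (2% HCl)-precipitated with carbamazepine internal standard and quantified by LC-MS/MS. Parameters reported as mean ± SD.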

MEF [5] = experiment: Induction of apoptosis in mouse MEF cells lacking Nur77 assessed as PARP cleavage at 0.5 uM measured after 6 hrs by western blot assay; format: functional, cell-based; method in brief: as §1
[6] = Selectivity index, ratio of IC50 for human MCF-10A cells to IC50 for human MDA-MB-231 cells; format: toxicity; details: MCF-10A cells versus MDA-MB-231 cells, read-out: Ratio IC50
[7] = Half life in male/female Sprague-Dawley rat at 5 mg/kg, po measured for 36 hrs by LC-MS/MS analysis; format: ADME, organism-based; details: both, in vivo
[8] = Clearance in male/female Sprague-Dawley rat at 0.5 mg/kg, iv measured for 36 hrs by LC-MS/MS analysis; format: ADME, organism-based; details: both, in vivo
[9] = molecular target: Nuclear receptor subfamily 4immunitygroup A member 1 (Homo sapiens, UniProt P22736); experiment: Modulation of Myc-Nur77 (unknown origin) transfected in human HEK293T cells assessed as induction of Myc-Nur77 mitochondrial targeting by measuring increase in Myc-Nur77 accumulation in mitochondria at 0.5 uM measured after 2 hrs by western blot analysis; details: filed as modulator
Method in brief: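 HEK293T cells transfected with Myc-Nur77 were exposed to 0.5 μM compound for 2 h. Cells were homogenised in sucrose Buffer D; 500 g then 5000 g spins gave a mitochondrial pellet. Whole-cell and mitochondrial fractions were western blotted for Myc-Nur77, with PARP and Tom20 as fraction-purity markers.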

BT-549 = experiment: Induction of apoptosis in human BT-549 cells assessed as PARP cleavage at 0.5 uM measured after 6 hrs by western blot assay; format: functional, cell-based; method in brief: as §2
[10] = Toxicity in mammary tumor MMTV-PyMT mouse model assessed as changes in body weight at 3 mg/kg, po administered daily for 14 days; format: organism-based; details: in vivo, 336 h, time 14 day
Method in brief: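 Female MMTV-PyMT transgenic mice (FVB/N background), 12 weeks old, randomized n = 6 per group. They received daily oral gavage of 3 mg/kg for 14 days. Drug was dissolved in DMSO and diluted with saline containing 5.0% Tween-80 to 3 mg/mL final. Body weight was recorded after 14 days against untreated controls, mean ± SD.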

HCT-116 [11] = experiment: Induction of apoptosis in human HCT-116 cells assessed as PARP cleavage at 0.5 uM measured after 6 hrs by western blot assay relative to Di(1H-indol-3-yl)(4-(trifluoromethyl)phenyl)methylium methanesulfonate; format: functional
Method in brief: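 HCT116 cells grown in RPMI-1640 with 10% FBS, exposed to 0.5 μM compound for 6 h. Lysates run on SDS-PAGE and blotted for PARP and cleaved PARP (primary antibodies 1:1000, ECL detection). The cleaved-PARP/PARP band intensity ratio was expressed relative to the reference compound set to 1. Mean ± SD, n = 3.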

[12] = Cmax in male/female Sprague-Dawley rat at 0.5 mg/kg, iv measured for 36 hrs by LC-MS/MS analysis; format: ADME, organism-based; set-up: route intravenous, dose 0.5 mg/kg, time 36 hrs; details: both, in vivo
[13] = Clearance in female Sprague-Dawley rat at 0.5 mg/kg, iv measured for 36 hrs by LC-MS/MS analysis; format: ADME, organism-based; details: in vivo
[14] = Oral bioavailability in female Sprague-Dawley rat at 5 mg/kg measured for 36 hrs by LC-MS/MS analysis; format: ADME, organism-based; details: in vivo
Method in brief: (§3)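 Sprague-Dawley rats (200–220 g), three males and three females per route group. Dosed 5 mg/kg orally or 0.5 mg/kg IV as a solution in DMSO/T-80/H2O (1:5:94 by volume). Heparinized blood was drawn from 5 min to 36 h after IV and 1–36 h after oral dosing. Plasma was protein-precipitated with methanol (2% HCl) plus carbamazepine internal standard and assayed by LC-MS/MS. Parameters were taken from concentration-time data; n = 3 per sex, mean ± SD.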

[15] = Cmax in male Sprague-Dawley rat at 0.5 mg/kg, iv measured for 36 hrs by LC-MS/MS analysis; format: ADME, organism-based; set-up: route intravenous, dose 0.5 mg/kg, time 36 hrs; details: in vivo
[16] = AUC (0 to t) in male Sprague-Dawley rat at 0.5 mg/kg, iv measured for 36 hrs by LC-MS/MS analysis; format: ADME, organism-based; set-up: time 36 hrs, dose 0.5 mg/kg; details: in vivo
Method in brief: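 Sprague-Dawley rats (200–220 g), three per sex per route, were dosed at 0.5 mg/kg IV or 5 mg/kg PO in DMSO/Tween-80/water (1:5:94). Heparinized blood was drawn from 5 min to 36 h after IV dosing and from 1 h to 36 h after oral dosing. Plasma was deproteinized with methanol (2% HCl) plus carbamazepine internal standard, measured by LC-MS/MS, and reported as mean ± SD.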

[17] = MRT(0 to t) in female Sprague-Dawley rat at 5 mg/kg, po measured for 36 hrs by LC-MS/MS analysis; format: ADME, organism-based; details: in vivo
[18] = Clearance in male Sprague-Dawley rat at 0.5 mg/kg, iv measured for 36 hrs by LC-MS/MS analysis; format: ADME, organism-based; details: in vivo
[19] = Cmax in male Sprague-Dawley rat at 5 mg/kg, po measured for 36 hrs by LC-MS/MS analysis; format: ADME, organism-based; set-up: route oral, time 36 hrs, dose 5 mg/kg; details: in vivo
[20] = Cmax in female Sprague-Dawley rat at 0.5 mg/kg, iv measured for 36 hrs by LC-MS/MS analysis; format: ADME, organism-based; set-up: route intravenous, time 36 hrs, dose 0.5 mg/kg; details: in vivo
[21] = Oral bioavailability in male Sprague-Dawley rat at 5 mg/kg measured for 36 hrs by LC-MS/MS analysis; format: ADME, organism-based; details: in vivo; method in brief: as §3
[22] = Tmax in female Sprague-Dawley rat at 5 mg/kg, po measured for 36 hrs by LC-MS/MS analysis; format: ADME, organism-based; details: in vivo; method in brief: as §3

Chain of Nuclear receptor subfamily 4immunitygroup A member 1 (P22736 whole entry): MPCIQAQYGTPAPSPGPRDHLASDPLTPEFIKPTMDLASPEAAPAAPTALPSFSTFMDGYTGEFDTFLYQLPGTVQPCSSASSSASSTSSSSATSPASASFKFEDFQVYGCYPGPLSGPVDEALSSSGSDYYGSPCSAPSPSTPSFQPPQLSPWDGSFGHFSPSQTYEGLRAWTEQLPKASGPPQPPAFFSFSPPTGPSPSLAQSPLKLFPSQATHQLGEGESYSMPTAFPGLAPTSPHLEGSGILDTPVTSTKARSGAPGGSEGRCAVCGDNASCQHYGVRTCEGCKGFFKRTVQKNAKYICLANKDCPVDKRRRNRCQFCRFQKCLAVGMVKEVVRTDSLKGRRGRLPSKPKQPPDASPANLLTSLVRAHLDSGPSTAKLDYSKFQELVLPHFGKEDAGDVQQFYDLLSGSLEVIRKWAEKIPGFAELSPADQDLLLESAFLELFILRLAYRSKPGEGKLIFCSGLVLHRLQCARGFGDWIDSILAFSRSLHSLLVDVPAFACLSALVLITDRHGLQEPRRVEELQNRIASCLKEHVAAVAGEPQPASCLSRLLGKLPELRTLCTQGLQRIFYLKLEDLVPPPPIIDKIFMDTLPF

CS(=O)(=O)[O-].Cn1cc([C+](c2ccc(C(F)(F)F)cc2)c2c[nH]c3ccccc23)c2ccccc21
Activity (MEF [1]): Active | Activity (HCT-116 [2]): Active | Ratio IC50 [3]: 50 | bioavailability [4]: 14.6% | Activity (MEF [5]): inactive | selectivity ratio [6]: 40 | half-life [7]: 4.49 h | clearance [8]: 1.02 L/h/kg | Activity [9]: Active | Activity (BT-549): Active | Activity [10]: Non-Toxic | fold change (FC) (HCT-116 [11]): 13.54 | Cmax [12]: 0.561 µg/mL

CS(=O)(=O)[O-].FC(F)(F)c1ccc([C+](c2c[nH]c3ccccc23)c2c[nH]c3ccccc23)cc1
CL [13]: 0.28 L/h/kg | bioavailability [14]: 22.8% | Cmax [15]: 0.88 µg/mL | AUC(0-t) at 36 h [16]: 1.12 µg·h/mL | MRT last at 36 h [17]: 14.5 h | clearance [18]: 0.45 L/h/kg | Cmax [19]: 0.143 µg/mL | Cmax [20]: 1.64 µg/mL | bioavailability [21]: 20.1% | Tmax [22]: 5.33 h

Reference: ChEMBL document CHEMBL4819003, “Optimization of novel oxidative DIMs as Nur77 modulators of the Nur77-Bcl-2 apoptotic pathway” (Eur J Med Chem, 2021)
